In ChEMBL document CHEMBL1124929, “Indolo[2,1-a]isoquinolines. Syntheses, steroid hormone receptor binding affinities, and cytostatic activity” (1990) one finds T/C data, which are given here for one compound.

The subject of this assay is MCF7. Briefly: Effect on hormone-dependent MCF-7 human breast cancer cell proliferation at 5x10E-6M. The format is functional. In a few lines:
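Cells were plated at about 2 × 10⁴ per well in six-well dishes. MCF-7 cells were grown in modified improved MEM with 5% NCS, switched to charcoal-treated NCS two weeks before the test, and exposed for 5 days with a re-dose on day 4. MDA-MB 231 cells were grown in McCoy 5a with 10% NCS and exposed for 2 days. Compounds were given 1 day after plating in 0.1% DMSO, with DMSO-matched controls. Read-out was cell number as % T/C, mean of three experiments with six dishes.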

The compound `CCC1Cc2cc(OC(C)=O)ccc2-c2cc3cc(OC(C)=O)ccc3n21` (stereo unspecified) returned a T/C of 10%.
